PME-1 inh: PME-1 (human) inhibition; Q9Y570; recombinant PME-1, FP-Rh probe fluorescence polarization; inhibition, % at 5.9 µM; actives 0.53% (n = 320,000);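 active = inhibition above the campaign mean of all compounds plus 3 SD, cut at about 26% in these data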;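 also: competitive labeling of PME-1 active site by serine hydrolase directed probe; inhibitors block probe labeling so polarization falls and inhibition rises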
RBBP9 inhibitor: inhibitors of human serine hydrolase RBBP9; O75884; recombinant RBBP9, FP-Rh probe fluorescence polarization; inhibition, % at 7.94 µM; actives 0.2% (n = 220,000); AID 1515;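 active = inhibition above the campaign mean of all tested compounds plus 3 SD, cut at about 14% in these data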
Target sequence (O75884 whole entry, looked up): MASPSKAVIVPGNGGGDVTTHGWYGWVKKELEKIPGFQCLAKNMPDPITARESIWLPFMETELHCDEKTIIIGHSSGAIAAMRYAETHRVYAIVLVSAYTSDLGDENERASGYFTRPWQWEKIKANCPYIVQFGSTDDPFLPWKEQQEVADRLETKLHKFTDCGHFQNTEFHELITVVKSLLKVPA
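System: RBBP9 protein | Quantity: 2.5 µM RBBP9 dispensing solution, before mixing | Reagent: FP-Rh probe, 375 nM dispensing solution | Timing: Enzyme-compound preincubation 30 min, then probe labeling 45 min, 25 °C | Measured by: Fluorescence polarization | Read-out: % inhibition | Replication: One well per compound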
GSTO1 counter: GSTO1 inhibition, counter-screen for RBBP9 inhibitors. actives 1.1% (n = 300,000). recombinant GSTO1, activity-based probe fluorescence polarization. AID 1974. inhibition, % at 5.96 µM. P78417;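 active = inhibition above the campaign mean inhibition plus 3 SD, cut at about 35% in these data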
Target sequence (P78417 whole entry, looked up): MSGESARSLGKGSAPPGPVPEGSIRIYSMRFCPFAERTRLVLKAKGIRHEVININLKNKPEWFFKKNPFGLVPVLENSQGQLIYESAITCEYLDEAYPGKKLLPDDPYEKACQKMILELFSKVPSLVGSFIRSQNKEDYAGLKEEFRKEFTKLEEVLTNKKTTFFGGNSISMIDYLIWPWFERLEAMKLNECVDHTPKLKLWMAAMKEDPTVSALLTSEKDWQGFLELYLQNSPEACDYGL
PRMT1 FP inh: blocks human protein arginine methyltransferase 1; recombinant PRMT1, activity-based probe fluorescence polarization; inhibition, % at 2.79 µM; actives 1.3% (n = 370,000);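 active = inhibition above about 21% made by adding two undisclosed values, limit read from the data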
Fam108B inh: Fam108B inhibition, counter-screen for RBBP9 inhibitors; recombinant Fam108B, FP-Rh probe fluorescence polarization; inhibition, % at 9.51 µM; actives 0.33% (n = 300,000);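 active = inhibition above the screen mean inhibition plus 3 SD, computed separately per campaign, cut at about 18% in these data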;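 also: inhibitors lower polarization as less probe binds the enzyme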
PAD4 FP inh: PAD4 (human) enzyme inhibition; Q9UM07; recombinant PAD4, RCA probe fluorescence polarization; inhibition, % at 6.36 µM; actives 0.41% (n = 330,000); AID 485272;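 active = percent inhibition above a cutoff equal to the mean of all tested compounds plus 3 SD, cut at about 15% in these data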
PAD4 FP conf: confirmation of human PAD4 inhibitors | shares compounds with PAD4 FP inh | recombinant PAD4, RCA probe fluorescence polarization | inhibition, % at 6.36 µM | actives 28% (n = 1,200) | AID 488796;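 active = mean inhibition across replicates above the hit cutoff set by the earlier primary screen, cut at about 15% in these data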;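 also: inhibitors block active-site labeling by the probe so polarization falls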
Each line names hits and unclear results; the compound was inactive in the other large screens (follow-up assays come after a bar, where shown). Hits are enriched below; roughly 2.3% of the tested compounds scored in any of these assays.

O=C(NC1=C(Nc2ccc(Cl)cc2)C(=O)c2ccccc2C1=O)c1ccccc1	none
CCc1nnc(N/N=C/c2ccc(-c3ccc([N+](=O)[O-])cc3)o2)n1N	PAD4 FP inh 25.3 | PAD4 FP conf inactive
Fc1ccc(C[n+]2csc3ccccc32)cc1	PRMT1 FP inh 74, PAD4 FP inh 21 | PAD4 FP conf 34
CC(=O)c1ccc(NC(=O)Nc2ccc3c(c2)N(C)C(=O)CS3)cc1	none
Cc1ccc2[nH]c3c(c2c1)CCCC3C(N)=O (stereo not drawn)	none
O=C(OCC#CCSc1nnc(-c2cccc3ccccc23)o1)c1ccncc1	none (no result: PME-1 inh, RBBP9 inhibitor, GSTO1 counter, Fam108B inh, PAD4 FP inh)
CCCc1c(O)nc(SCCN(CCC)CCC)[nH]c1=O	PAD4 FP inh 48.1 | PAD4 FP conf inactive
COC(=O)C1C(O)=C(C=Nc2ccc(N)cc2)C(=O)CC1(C)C (stereo not drawn)	PAD4 FP inh 47 | PAD4 FP conf inactive
CCc1cccc(NC(=O)C2CCCN(c3ncnc4c3nc3n4CCCCC3)C2)c1 (stereo not drawn)	none (no result: RBBP9 inhibitor)
CC(C)(C)c1ccc(Cn2nnc3c(=O)[nH]c(C4CCN(C(=O)Cc5cccs5)CC4)nc32)cc1	PAD4 FP inh 37 | PAD4 FP conf inactive
CC1Cc2nc(SCC(=O)NCc3ccco3)n(-c3ccccc3)c(=O)c2S1 (stereo not drawn)	none
COc1ccc(-c2nnc(SCC(=O)NCc3ccco3)o2)cc1	none
Cc1ccccc1C(=O)NNC(=O)CSc1nc2ccccc2c(=O)[nH]1	PAD4 FP inh 23 | PAD4 FP conf inactive
Cc1ccccc1C1CC(=O)Oc2cc(O)ccc21 (stereo not drawn)	PAD4 FP inh 82 (no result: PME-1 inh, RBBP9 inhibitor, GSTO1 counter, PRMT1 FP inh, Fam108B inh) | PAD4 FP conf 78
CCn1c(CSc2ncn[nH]2)nc2cc(C(=O)O)ccc21	PAD4 FP inh 22.4 | PAD4 FP conf 15.0
Clc1ccc(C[n+]2csc3ccccc32)cc1	PRMT1 FP inh 63, PAD4 FP inh 19 | PAD4 FP conf 34
Cc1ccc(P(=O)(CSC(=N)N)c2ccc(C)cc2)cc1	PRMT1 FP inh 70, PAD4 FP inh 24 | PAD4 FP conf 18
CC(=O)Nc1ccc(S(=O)(=O)NCc2ccc3c(c2)cc(C)n3C)cc1	PAD4 FP inh 16.3 | PAD4 FP conf inactive
O=C1CCCC(O)=C1N=Nc1c(Cl)cc(C(F)(F)F)cc1Cl	PAD4 FP inh 85.4 | PAD4 FP conf inactive
Cc1cc(O)ccc1N/C=C/c1onc(C)c1[N+](=O)[O-]	PRMT1 FP inh 33, PAD4 FP inh 37 | PAD4 FP conf inactive
CCCn1c(SCC(=O)N2CCCc3ccccc32)nnc1-c1ccco1	none
O=[N+]([O-])c1ccc(/C=N/Nc2ncccc2[N+](=O)[O-])s1	none (no result: RBBP9 inhibitor)
COc1cc(/C=C/c2sc3ccccc3[n+]2CCCS(=O)(=O)[O-])ccc1O	none
O=C(Nc1ccccc1)Nc1sccc1-c1nc2ccccc2s1	none
CCCN1CCN(CCCNC(=O)C2CCN(c3nnc(-n4c(C)ccc4C)s3)CC2)CC1	PAD4 FP inh 18 (no result: RBBP9 inhibitor) | PAD4 FP conf inactive
COCCn1c(C)cc(/C=N/NC(=O)c2cc3ccccc3cc2O)c1C	none (no result: RBBP9 inhibitor, GSTO1 counter, PRMT1 FP inh, Fam108B inh)
Cc1cc(Cl)ccc1OCC(=O)OCC(=O)c1c(N)n(C)c(=O)n(C)c1=O	PAD4 FP inh 27 (no result: RBBP9 inhibitor, GSTO1 counter, Fam108B inh) | PAD4 FP conf inactive
Cc1ccnc(Sc2ccc([N+](=O)[O-])cc2[N+](=O)[O-])n1	PAD4 FP inh 22 | PAD4 FP conf 24
O=C(CN1c2cccc3cccc(c23)S1(=O)=O)Nc1ccc(S(=O)(=O)N2CCOCC2)cc1	PAD4 FP inh 17 | PAD4 FP conf 32
COC(=O)c1ccc(C(=O)OC)c(NC(=O)COc2ccccc2OC)c1	PAD4 FP inh 15.9 | PAD4 FP conf 18.1
Cc1sc(NC(=O)c2ccccc2)c(C(c2ccc(Cl)cc2)N2CCN(CCO)CC2)c1C (stereo not drawn)	PAD4 FP inh 17 | PAD4 FP conf inactive
Cc1cc(C)c(C)c(S(=O)(=O)N2C(=S)NC(=O)C2CC(C)C)c1C (stereo not drawn)	none
Cc1cc(=O)oc2c(CN3CCC(C)CC3)c(O)c(Cl)cc12	PAD4 FP inh 33 | PAD4 FP conf 21
O=c1[nH]c(Sc2ccc([N+](=O)[O-])cc2[N+](=O)[O-])nc2ccccc12	PRMT1 FP inh 23, PAD4 FP inh 44 (no result: RBBP9 inhibitor) | PAD4 FP conf 19
COc1ccc(N2CCN(C(=O)c3cccnc3SCc3cccc(Br)c3)CC2)cc1	none
Cc1ccc2sc(C)[n+](CCCS(=O)(=O)[O-])c2c1	PRMT1 FP inh 38.3, PAD4 FP inh 17.1 | PAD4 FP conf inactive
Fc1ccccc1-c1csc(=Nc2cccnc2)n1CC1CCCO1 (stereo not drawn)	none
